{
  "source": "ChEMBL document CHEMBL1123757",
  "about": "“Selective thromboxane synthetase inhibitors and antihypertensive agents. New derivatives of 4-hydrazino-5H-pyridazino[4,5-b]indole, 4-hydrazinopyridazino[4,5-a]indole, and related compounds” (J Med Chem, 1987)",
  "key": {"Rattus norvegicus [1]": {"test_system": "Rattus norvegicus", "assay": "Antihypertensive activity in spontaneously hypertensive rats (SHR) measured by percentage fall in cardiac rhythm (CR) at 25 mg/kg administered intraperitoneally at 3 h", "type": "functional, Heart", "conditions": "route intraperitoneal", "how_it_was_run": "(§1)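 Unanesthetized Okamoto-strain SHR, male and female, 8 weeks old, 300–350 g, systolic pressure ≥190 mmHg, heart rate 400–650 beats/min; five animals per dose. Given ip at 2.5 mL/kg, dissolved or suspended in normal saline or saline with 0.2% (carboxymethyl)cellulose and 1.0% Tween 80. Tail AP and CR recorded by mechanical transduction at set times; reported as percentage fall from control.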"}, "Rattus norvegicus [2]": {"test_system": "Rattus norvegicus", "assay": "Antihypertensive activity in spontaneously hypertensive rats (SHR) measured by percentage fall in cardiac rhythm (CR) at 25 mg/kg administered intraperitoneally at 5 h;No significance", "type": "functional, organism-based", "set-up": "dose 25 mg/kg", "conditions": "Heart", "how_it_was_run": "(§2)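 Conscious SHR (Okamoto strain), 8 weeks old, male and female, 300–350 g, systolic BP ≥190 mmHg, CR 400–650 beats/min. Given ip or po at 2.5 mL/kg in normal saline or saline with 0.2% (carboxymethyl)cellulose and 1.0% Tween 80. Tail AP and CR recorded by mechanical transduction at 1, 3, 5 and 24 h, five animals per dose. Effect expressed as % fall versus control.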"}, "Rattus norvegicus [3]": {"test_system": "Rattus norvegicus", "assay": "Antihypertensive activity in spontaneously hypertensive rats (SHR) measured by percentage fall in arterial pressure (AP) at 25 mg/kg administered intraperitoneally at 5 h", "type": "functional, Artery", "conditions": "route intraperitoneal", "how_it_was_run": "as §1"}, "Rattus norvegicus [4]": {"test_system": "Rattus norvegicus", "assay": "Antihypertensive activity in spontaneously hypertensive rats (SHR) measured by percentage fall in cardiac rhythm (CR) at 25 mg/kg administered intraperitoneally at 24 h;No significance", "type": "functional, organism-based", "set-up": "dose 25 mg/kg", "conditions": "Heart", "how_it_was_run": "as §1"}, "Rattus norvegicus [5]": {"test_system": "Rattus norvegicus", "assay": "Antihypertensive activity in spontaneously hypertensive rats (SHR) measured by percentage fall in arterial pressure (AP) at 25 mg/kg administered intraperitoneally at 24 h;No significance", "type": "functional, organism-based", "set-up": "dose 25 mg/kg", "conditions": "Artery", "how_it_was_run": "as §1"}, "Rattus norvegicus [6]": {"test_system": "Rattus norvegicus", "assay": "Antihypertensive activity in spontaneously hypertensive rats (SHR) measured by percentage fall in arterial pressure (AP) at 25 mg/kg administered intraperitoneally at 3 h;No significance", "type": "functional, organism-based", "set-up": "dose 25 mg/kg", "conditions": "Artery", "how_it_was_run": "as §1"}, "Rattus norvegicus [7]": {"test_system": "Rattus norvegicus", "assay": "Antihypertensive activity in spontaneously hypertensive rats (SHR) measured by percentage fall in cardiac rhythm (CR) at 25 mg/kg administered intraperitoneally at 5 h", "type": "functional, Heart", "conditions": "route intraperitoneal", "how_it_was_run": "as §2"}, "Rattus norvegicus [8]": {"test_system": "Rattus norvegicus", "assay": "Antihypertensive activity in spontaneously hypertensive rats (SHR) measured by percentage fall in arterial pressure (AP) at 25 mg/kg administered intraperitoneally at 3 h", "type": "functional, Artery", "conditions": "route intraperitoneal", "how_it_was_run": "as §1"}, "Rattus norvegicus [9]": {"test_system": "Rattus norvegicus", "assay": "Antihypertensive activity in spontaneously hypertensive rats (SHR) measured by percentage fall in arterial pressure (AP) at 25 mg/kg administered intraperitoneally at 1 h", "type": "functional, Artery", "conditions": "route intraperitoneal", "how_it_was_run": "as §1"}, "Rattus norvegicus [10]": {"test_system": "Rattus norvegicus", "assay": "Antihypertensive activity in spontaneously hypertensive rats (SHR) measured by percentage fall in cardiac rhythm (CR) at 25 mg/kg administered intraperitoneally at 1 h", "type": "functional, Heart", "conditions": "route intraperitoneal", "how_it_was_run": "as §1"}, "Rattus norvegicus [11]": {"test_system": "Rattus norvegicus", "assay": "Antihypertensive activity in spontaneously hypertensive rats (SHR) measured by percentage fall in arterial pressure (AP) at 25 mg/kg administered intraperitoneally at 24 h", "type": "functional, Artery", "conditions": "route intraperitoneal", "how_it_was_run": "as §1"}},
  "data": [
    {"compound": "COc1ccc2[nH]c3c(cnn4cnnc34)c2c1", "values": [
      {"measurement": "Decrease in CR", "setting": "Rattus norvegicus [1]", "value": 10, "unit": "%"},
      {"measurement": "Decrease in CR", "setting": "Rattus norvegicus [2]", "value": "No significant values"},
      {"measurement": "Decrease in AP", "setting": "Rattus norvegicus [3]", "value": 11, "unit": "%"},
      {"measurement": "Decrease in CR", "setting": "Rattus norvegicus [4]", "value": "No significant values"},
      {"measurement": "Decrease in AP", "setting": "Rattus norvegicus [5]", "value": "No significant values"},
      {"measurement": "Decrease in AP", "setting": "Rattus norvegicus [6]", "value": "No significant values"}
    ]},
    {"compound": "COc1ccc2[nH]c3c(cnn4c(C)nnc34)c2c1", "values": [
      {"measurement": "Decrease in CR", "setting": "Rattus norvegicus [1]", "value": -5, "unit": "%"},
      {"measurement": "Decrease in CR", "setting": "Rattus norvegicus [7]", "value": 7, "unit": "%"},
      {"measurement": "Decrease in AP", "setting": "Rattus norvegicus [3]", "value": 8, "unit": "%"},
      {"measurement": "Decrease in CR", "setting": "Rattus norvegicus [4]", "value": "No significant values"},
      {"measurement": "Decrease in AP", "setting": "Rattus norvegicus [5]", "value": "No significant values"},
      {"measurement": "Decrease in AP", "setting": "Rattus norvegicus [8]", "value": 10, "unit": "%"}
    ]},
    {"compound": "COc1ccc2[nH]c3c(NN)nncc3c2c1", "values": [
      {"measurement": "Decrease in CR", "setting": "Rattus norvegicus [1]", "value": -8, "unit": "%"},
      {"measurement": "Decrease in CR", "setting": "Rattus norvegicus [7]", "value": -10, "unit": "%"},
      {"measurement": "Decrease in AP", "setting": "Rattus norvegicus [9]", "value": 17, "unit": "%"},
      {"measurement": "Decrease in AP", "setting": "Rattus norvegicus [3]", "value": 30, "unit": "%"},
      {"measurement": "Decrease in CR", "setting": "Rattus norvegicus [10]", "value": -8, "unit": "%"},
      {"measurement": "Decrease in AP", "setting": "Rattus norvegicus [8]", "value": 32, "unit": "%"},
      {"measurement": "Decrease in AP", "setting": "Rattus norvegicus [11]", "value": 5, "unit": "%"}
    ]},
    {"compound": "NNc1[nH]ncc2c3cc(OCc4ccccc4)ccc3nc1-2.O=S(=O)(O)O", "values": [
      {"measurement": "Decrease in CR", "setting": "Rattus norvegicus [1]", "value": 7, "unit": "%"},
      {"measurement": "Decrease in CR", "setting": "Rattus norvegicus [7]", "value": 8, "unit": "%"},
      {"measurement": "Decrease in AP", "setting": "Rattus norvegicus [9]", "value": 21, "unit": "%"},
      {"measurement": "Decrease in AP", "setting": "Rattus norvegicus [3]", "value": 26, "unit": "%"},
      {"measurement": "Decrease in CR", "setting": "Rattus norvegicus [10]", "value": 9, "unit": "%"},
      {"measurement": "Decrease in AP", "setting": "Rattus norvegicus [8]", "value": 32, "unit": "%"}
    ]}
  ]
}
